{"source": "ChEMBL document CHEMBL3525967", "about": "“In vitro glucuronidation of the antibacterial triclocarban and its oxidative metabolites” (Drug Metab Dispos, 2012)", "key": {"[1]": {"assay": "Drug metabolism in cynomolgus monkey liver microsomes after 30 mins by LC-ESI-MS analysis", "type": "ADME, Macaca fascicularis", "procedure,_shortened": "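2'-OH-TCC at 0.2, 0.5, 1, 2, 3, 5, 10 and 50 µM incubated with liver microsomes (alamethicin, MgCl2, saccharolactone, UDPGA; 37 °C), sampled at 5, 10, 15 and 30 min. Samples ≥5 µM diluted 1:9 in ACN; LC-ESI-MS. KM and vmax fitted from rate vs concentration; intrinsic clearance derived from these; mean and SD of three.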"}, "[2]": {"assay": "Drug metabolism in human kidney microsomes assessed as N'-glucuronide-triclocarban formation incubated for 5 mins prior to UDPGA addition measured after 30 mins by LC-UV-ESI-MS/MS analysis", "type": "ADME", "settings": "0.5 h", "procedure,_shortened": "(§1)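 Pooled human kidney or liver microsomes (liver: 25 mixed-gender donors), 5 µg protein, in 200 µL 100 mM potassium phosphate pH 7.4. Alamethicin pre-treated on ice 15 min. Final 10 µM TCC (2% DMSO), with 10 mM MgCl2 and 10 mM saccharolactone, preincubated 5 min at 37 °C. Started with UDPGA (20 mM stock). Sampled at 5, 10, 15 and 30 min into ACN containing 1 µM DCC internal standard.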"}, "[3]": {"assay": "Drug metabolism in B6C3F1 mouse liver microsomes assessed as N-glucuronide-triclocarban formation incubated for 5 mins prior to UDPGA addition measured after 30 mins by LC-UV-ESI-MS/MS analysis", "type": "ADME", "settings": "0.5 h", "procedure,_shortened": "(§2)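 TCC was incubated at 10 µM (2% DMSO) in 100 mM phosphate pH 7.4 with alamethicin-treated microsomes or Supersomes, 10 mM MgCl2 and 10 mM saccharolactone. After 5 min pre-incubation at 37 °C, UDPGA was added to start the reaction. Protein was raised up to 2 mg/mL. Samples were quenched in ACN with 1 µM DCC internal standard, centrifuged, and N-glucuronides detected by LC-ESI-MS/MS in SRM mode.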"}, "[4]": {"molecular_target": "T1, UDP-glucuronosyltransferase 1A1 (Homo sapiens, UniProt P22309)", "T1 sequence (P22309 whole entry)": "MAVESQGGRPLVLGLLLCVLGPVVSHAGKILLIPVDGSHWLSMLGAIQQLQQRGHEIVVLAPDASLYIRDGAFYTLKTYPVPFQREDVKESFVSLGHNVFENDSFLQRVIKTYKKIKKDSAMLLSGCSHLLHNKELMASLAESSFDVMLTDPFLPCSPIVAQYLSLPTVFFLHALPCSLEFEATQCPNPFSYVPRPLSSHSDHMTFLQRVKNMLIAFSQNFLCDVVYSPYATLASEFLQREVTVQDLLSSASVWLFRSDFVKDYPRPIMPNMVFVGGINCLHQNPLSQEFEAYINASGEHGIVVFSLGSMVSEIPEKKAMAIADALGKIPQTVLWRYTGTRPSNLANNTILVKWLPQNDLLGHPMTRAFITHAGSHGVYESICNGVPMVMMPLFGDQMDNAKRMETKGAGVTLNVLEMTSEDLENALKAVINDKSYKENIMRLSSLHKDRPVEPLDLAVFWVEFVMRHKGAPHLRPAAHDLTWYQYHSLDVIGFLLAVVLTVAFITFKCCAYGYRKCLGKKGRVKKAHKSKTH", "assay": "Drug metabolism assessed as human UGT1A1-mediated N'-glucuronide-triclocarban formation expressed in baculovirus infected insect sf9 cells incubated for 5 mins prior to UDPGA addition measured after 5 to 30 mins by LC-UV analysis", "type": "ADME", "procedure,_shortened": "(§3)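 Microsomes or UGT Supersomes (5 µg protein) were held 15 min on ice with alamethicin in 100 mM potassium phosphate pH 7.4. TCC was added at 10 µM (2% DMSO) with 10 mM MgCl2 and 10 mM saccharolactone, pre-warmed 5 min at 37 °C, then started with UDPGA. Samples at 5, 10, 15 and 30 min were quenched in ACN. Product was read by LC-UV at 265 nm; rate came from regression over time, three incubations.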"}, "[5]": {"assay": "Drug metabolism in human kidney microsomes assessed as N-glucuronide-triclocarban formation incubated for 5 mins prior to UDPGA addition measured after 30 mins by LC-UV-ESI-MS/MS analysis", "type": "ADME", "settings": "0.5 h", "procedure,_shortened": "as §1"}, "Liver microsome": {"test_system": "Liver microsome", "assay": "Drug metabolism in human liver microsomes assessed as N'-glucuronide-triclocarban formation incubated for 5 mins prior to UDPGA addition measured after 30 mins by LC-UV-ESI-MS/MS analysis", "type": "ADME", "settings": "0.5 h", "procedure,_shortened": "as §1"}, "[6]": {"assay": "Drug excretion in Sprague-Dawley rat urine assessed as 6-O-glucuronide-triclocarban formation at 1 mg/kg, po by LC-MS analysis", "type": "ADME, organism-based", "set-up": "dose 1 mg/kg, route oral", "settings": "in vivo"}, "[7]": {"molecular_target": "T2, UDP-glucuronosyltransferase 1A6 (Homo sapiens, UniProt P19224)", "T2 sequence (P19224 whole entry)": "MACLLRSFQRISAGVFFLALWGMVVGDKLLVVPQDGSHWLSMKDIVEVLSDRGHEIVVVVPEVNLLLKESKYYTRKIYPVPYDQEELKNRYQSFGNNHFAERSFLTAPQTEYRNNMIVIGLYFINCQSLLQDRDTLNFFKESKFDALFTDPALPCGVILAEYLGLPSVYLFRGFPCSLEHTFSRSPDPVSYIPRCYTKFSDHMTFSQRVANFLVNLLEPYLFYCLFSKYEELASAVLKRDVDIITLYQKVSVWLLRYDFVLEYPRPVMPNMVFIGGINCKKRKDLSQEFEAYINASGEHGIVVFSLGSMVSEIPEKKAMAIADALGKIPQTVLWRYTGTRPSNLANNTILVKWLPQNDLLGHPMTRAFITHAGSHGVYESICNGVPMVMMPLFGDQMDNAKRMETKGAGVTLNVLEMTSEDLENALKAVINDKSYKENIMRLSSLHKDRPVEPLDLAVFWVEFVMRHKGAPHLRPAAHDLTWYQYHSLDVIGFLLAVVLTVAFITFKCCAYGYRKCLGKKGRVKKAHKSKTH", "assay": "Drug metabolism assessed as human UGT1A6-mediated N'-glucuronide-triclocarban formation expressed in baculovirus infected insect sf9 cells incubated for 5 mins prior to UDPGA addition measured after 5 to 30 mins by LC-UV analysis", "type": "ADME", "procedure,_shortened": "as §3"}, "[8]": {"assay": "Drug metabolism in B6C3F1 mouse liver microsomes assessed as N'-glucuronide-triclocarban formation incubated for 5 mins prior to UDPGA addition measured after 30 mins by LC-UV-ESI-MS/MS analysis", "type": "ADME", "settings": "0.5 h", "procedure,_shortened": "as §2"}, "[9]": {"assay": "Drug excretion in Swiss webster mouse urine assessed as 6-O-glucuronide-triclocarban formation at 5 mg/kg, po by LC-MS analysis", "type": "ADME, organism-based", "set-up": "dose 5 mg/kg, route oral", "settings": "in vivo", "procedure,_shortened": "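Mice were housed two per metabolic cage, with blank urine collected over the 24 h before dosing. TCC was given by oral gavage as a 1 mg/mL solution in 20/80 DMSO/PEG400 (v/v) at 5 mg/kg. Urine was collected at 0-24 h and 24-48 h and analysed by online LC-MS. Values are the mean of two independent experiments.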"}, "[10]": {"assay": "Drug metabolism in microsomes (unknown origin) assessed as retention time at 10 uM by LC-UV-MS method", "type": "ADME, Microsome", "procedure,_shortened": "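Retention times were measured on a C18 column (2 × 100 mm, 2.2 µm) at 300 µL/min. Solvent A was 25 mM ammonium acetate with 0.1% acetic acid; solvent B was ACN. Gradient: 30% B isocratic for 2 min, convex 30–85% B to 7.5 min, then […]. Detection was UV at 265 nm and ESI-MS in SRM mode.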"}}}
{"smiles": "O=C(Nc1ccc(Cl)c(Cl)c1)Nc1ccc(Cl)cc1O", "values": [{"measurement": "Km at 0.5 h", "setting": "[1]; liver microsomes", "result": 1.4, "unit": "µM"}, {"measurement": "Vmax", "setting": "[1]; microsomes, 0.5 h", "result": 26.7, "unit": "nmol/min/mg"}]}
{"smiles": "O=C(Nc1ccc(Cl)cc1)Nc1ccc(Cl)c(Cl)c1", "note": "[TRICLOCARBAN]", "values": [{"measurement": "Drug metabolism", "setting": "[2]", "result": "metabolite_detected"}, {"measurement": "Drug metabolism", "setting": "[3]", "result": "metabolite_detected"}, {"measurement": "Drug metabolism", "setting": "[4]", "result": "metabolite_not_detected"}, {"measurement": "Drug metabolism", "setting": "[5]", "result": "metabolite_detected"}, {"measurement": "Drug metabolism", "setting": "Liver microsome", "result": "metabolite_detected"}, {"measurement": "Drug excretion", "setting": "[6]", "result": "metabolite_detected"}, {"measurement": "Drug metabolism", "setting": "[7]", "result": "metabolite_not_detected"}, {"measurement": "Drug metabolism", "setting": "[8]", "result": "metabolite_detected"}, {"measurement": "Drug excretion", "setting": "[9]", "result": "metabolite_detected"}, {"measurement": "Retention_time", "setting": "[10]", "result": 5.1, "unit": "min"}]}
